Assay [1] deals with Receptor-type tyrosine-protein kinase FLT3 (Homo sapiens) (UniProt P36888). In words: Inhibition of human FLT3 assessed as residual activity at 0.123 uM using EAIYAAPFAKKK as substrate preincubated for 20 mins followed by [gamma-33P]-ATP addition measure after 120 mins by filter binding method relative to control.
The target of assay [2] is CDK2/Cyclin A1 (Homo sapiens) (UniProt P24941+P78396). In words: Inhibition of human CDK2/Cyclin A1 assessed as residual activity at 0.123 uM using histone H1 as substrate preincubated for 20 mins followed by [gamma-33P]-ATP addition measure after 120 mins by filter binding method relative to control. The format is protein-complex assay.
A further assay has as its target CDK2/Cyclin A1 (Homo sapiens, UniProt P24941). In words: Inhibition of human CDK2/Cyclin A1 using histone H1 as substrate preincubated for 20 mins followed by [gamma-33P]-ATP addition measure after 120 mins by filter binding method. In kind it is protein-complex assay. Summed up: (§1)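 Compound preincubated with kinase 20 min at room temperature. Filter-binding read-out, curve-fitted IC50; mean ± SD of three independent experiments.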

Assay [3] concerns MV4-11. In words: Growth inhibition of human MV4-11 cells after 72 hrs by CellTiter-Glo assay. In kind it is functional, cell-based. Particulars: MV4-11, 72 h. Summed up: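 MV4-11 cells grown in IMDM with 10% FBS, 2% L-glutamine and 1% pen/strep at 37 °C, 5% CO2. Seeded at 10000 cells/well and exposed to compound at various concentrations for 72 h. Viability read by CellTiter-Glo luminescence.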

For assay [4], the target named is T1, Receptor-type tyrosine-protein kinase FLT3 (Homo sapiens, UniProt P36888).
T1 sequence (P36888 whole entry): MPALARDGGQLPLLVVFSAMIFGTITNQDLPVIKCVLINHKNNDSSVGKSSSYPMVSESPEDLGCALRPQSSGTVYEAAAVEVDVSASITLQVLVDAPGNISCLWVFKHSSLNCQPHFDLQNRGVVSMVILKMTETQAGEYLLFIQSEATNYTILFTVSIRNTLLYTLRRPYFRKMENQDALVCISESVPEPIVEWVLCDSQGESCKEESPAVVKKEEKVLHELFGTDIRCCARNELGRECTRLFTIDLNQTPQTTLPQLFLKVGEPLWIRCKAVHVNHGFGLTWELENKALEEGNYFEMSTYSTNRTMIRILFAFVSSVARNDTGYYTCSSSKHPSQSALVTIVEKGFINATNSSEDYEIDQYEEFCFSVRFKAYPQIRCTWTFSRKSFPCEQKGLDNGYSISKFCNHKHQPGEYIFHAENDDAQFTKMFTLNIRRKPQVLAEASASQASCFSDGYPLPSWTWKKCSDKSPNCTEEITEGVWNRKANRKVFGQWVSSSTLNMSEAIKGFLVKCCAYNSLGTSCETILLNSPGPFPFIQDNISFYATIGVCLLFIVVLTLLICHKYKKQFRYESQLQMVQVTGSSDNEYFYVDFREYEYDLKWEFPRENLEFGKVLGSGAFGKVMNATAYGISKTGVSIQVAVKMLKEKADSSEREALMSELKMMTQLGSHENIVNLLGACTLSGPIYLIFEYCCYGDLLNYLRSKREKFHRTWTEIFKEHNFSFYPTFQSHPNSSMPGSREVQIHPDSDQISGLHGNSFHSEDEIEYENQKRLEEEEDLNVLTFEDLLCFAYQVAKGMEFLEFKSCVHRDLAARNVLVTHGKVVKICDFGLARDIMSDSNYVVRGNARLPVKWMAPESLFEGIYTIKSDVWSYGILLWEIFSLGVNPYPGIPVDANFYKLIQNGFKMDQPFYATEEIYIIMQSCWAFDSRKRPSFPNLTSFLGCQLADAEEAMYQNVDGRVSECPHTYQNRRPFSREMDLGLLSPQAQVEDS
The assay is described as follows: Inhibition of human FLT3 using EAIYAAPFAKKK as substrate preincubated for 20 mins followed by [gamma-33P]-ATP addition measure after 120 mins by filter binding method. Summed up: as §1

For a further assay, the target named is CDK6/cyclin D1 (Homo sapiens, UniProt Q00534). The assay is described as follows: Inhibition of human CDK6/Cyclin D1 using RB protein as substrate preincubated for 20 mins followed by [gamma-33P]-ATP addition measure after 120 mins by filter binding method. In kind it is protein-complex assay. The gist of the method:
(§2)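 Compound preincubated with kinase 20 min at room temperature. Reaction started with 10 μM [γ-33P]ATP and run 120 min at 25°C. Filter-binding read-out, curve-fitted IC50; mean ± SD of three independent experiments.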

The subject of assay [5] is MV4-11. In words: Growth inhibition of human MV4-11 cells at 1 uM after 72 hrs by CellTiter-Glo assay relative to control. The format is functional. The conditions noted are these: MV4-11, 72 h, read-out: GI.
The target in assay [6] is Cyclin-dependent kinase 4/cyclin D1 (Homo sapiens, UniProt P11802). The assay is described as follows: Inhibition of human CDK4/Cyclin D1 using RB protein as substrate preincubated for 20 mins followed by [gamma-33P]-ATP addition measure after 120 mins by filter binding method. In kind it is protein-complex assay. The gist of the method: as §2
Chain of Cyclin-dependent kinase 4/cyclin D1 (P11802 whole entry): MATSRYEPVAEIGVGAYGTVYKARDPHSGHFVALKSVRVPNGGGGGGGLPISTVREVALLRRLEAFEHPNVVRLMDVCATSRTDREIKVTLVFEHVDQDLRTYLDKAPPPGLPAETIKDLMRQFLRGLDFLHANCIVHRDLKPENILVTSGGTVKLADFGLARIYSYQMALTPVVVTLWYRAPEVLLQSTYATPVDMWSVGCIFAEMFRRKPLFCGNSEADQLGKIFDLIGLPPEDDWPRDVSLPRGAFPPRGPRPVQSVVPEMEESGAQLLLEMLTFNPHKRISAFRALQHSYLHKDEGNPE
Chain of Cyclin-dependent kinase 4/cyclin D1 (P24385 whole entry, further chain): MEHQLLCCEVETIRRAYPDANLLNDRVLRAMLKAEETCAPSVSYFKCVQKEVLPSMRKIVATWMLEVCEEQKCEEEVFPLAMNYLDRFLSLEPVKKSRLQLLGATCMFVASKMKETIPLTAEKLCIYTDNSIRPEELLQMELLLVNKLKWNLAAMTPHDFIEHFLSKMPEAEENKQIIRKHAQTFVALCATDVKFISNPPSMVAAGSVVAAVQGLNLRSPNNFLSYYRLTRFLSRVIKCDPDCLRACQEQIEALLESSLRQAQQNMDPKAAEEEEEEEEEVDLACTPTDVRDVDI

Chain of CDK6/cyclin D1 (P24385 whole entry): as the sequence (P24385 whole entry, further chain) above
Chain of CDK6/cyclin D1 (Q00534 whole entry): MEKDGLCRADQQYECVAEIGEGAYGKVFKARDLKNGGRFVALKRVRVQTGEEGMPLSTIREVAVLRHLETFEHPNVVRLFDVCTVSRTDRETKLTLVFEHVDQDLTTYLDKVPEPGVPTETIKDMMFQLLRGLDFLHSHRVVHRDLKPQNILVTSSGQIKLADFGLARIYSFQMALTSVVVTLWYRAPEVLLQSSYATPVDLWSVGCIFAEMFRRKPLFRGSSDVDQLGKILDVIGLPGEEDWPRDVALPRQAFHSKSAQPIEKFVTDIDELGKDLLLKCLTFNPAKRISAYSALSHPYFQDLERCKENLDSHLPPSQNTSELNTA

Consider `CN1CCN(Cc2ccc(NC(=O)c3n[nH]cc3Nc3nccc4ccccc34)cc2)CC1`, for which the Activity in assay [1] is 24.5%; in assay [2], 60.5%.

With `O=C(Nc1c[nH]nc1C(=O)Nc1ccc(CN2CCOCC2)cc1)c1ccccc1`, the values for the IC50 (on CDK2/Cyclin A1; with MV4-11 [3]; in assay [4]) were 318 nM, 450 nM and 42.6 nM, respectively.

For `CCc1cc2c(Nc3c[nH]nc3C(=O)Nc3ccc(CN4CCN(C)CC4)cc3)ncnc2s1`, the IC50 on CDK2/Cyclin A1 stood at 1.87 nM; in assay [4], 0.101 nM.

Take `CN1CCN(Cc2ccc(NC(=O)c3n[nH]cc3Nc3ncnc4occc34)cc2)CC1`: the IC50 was 16.5 nM on CDK2/Cyclin A1, 5.09 nM at CDK6/cyclin D1, 2.56 to 2.65 nM in assay [4] and 5.67 nM in assay [6]. Besides, the inhibition of growth at 1 µM in the assay on MV4-11 [5] amounted to 94.7%.

Turning to `O=C(Nc1ccc(CNC2CC2)cc1)c1n[nH]cc1Nc1ncnc2sccc12`, the IC50 was determined as 2.05 nM on CDK2/Cyclin A1 and 1.05 nM in assay [4].

Consider `CCN(CC)Cc1ccc(NC(=O)c2n[nH]cc2Nc2ncnc3sccc23)cc1`, for which the IC50 at CDK2/Cyclin A1 amounted to 1.59 nM; in assay [4] it was 5.36 nM.

`CN1CCN(Cc2ccc(NC(=O)c3n[nH]cc3Nc3ncnc4ccsc34)cc2)CC1`: the IC50 was determined as 9.32 nM at CDK2/Cyclin A1; 23 nM with MV4-11 [3]; 4.11 nM at CDK6/cyclin D1; 0.47 nM in assay [4]; 3.1 nM in assay [6].

As for `O=C(Nc1ccc(CN2CCOCC2)cc1)c1n[nH]cc1Nc1ncnc2[nH]ccc12`, the IC50 amounted to 7.25 nM at CDK2/Cyclin A1, 21 nM in the assay with MV4-11 [3] and 2.06 nM in assay [4].

As for `Cc1sc2ncnc(Nc3c[nH]nc3C(=O)Nc3ccc(CN4CCOCC4)cc3)c2c1C`, the IC50 stood at 7.34 nM on CDK2/Cyclin A1, 30 nM in the assay on MV4-11 [3] and 3.52 nM in assay [4].

Take `CN1CCCN(Cc2ccc(NC(=O)c3n[nH]cc3Nc3ncnc4sccc34)cc2)CC1`: the half-maximal inhibitory concentration (IC50) on CDK2/Cyclin A1 was 3.03 nM; in assay [4], 0.32 nM.

Consider `O=C(Nc1ccc(CN2CCOCC2)cc1)c1n[nH]cc1Nc1nccc2ccccc12`, for which the IC50 on CDK2/Cyclin A1 came out at 287 nM; in assay [4] it was 42.4 nM. Besides, the inhibition of growth at 1 µM in the assay on MV4-11 [5] amounted to 50.4%.

For the compound `CN1CCN(Cc2ccc(NC(=O)c3n[nH]cc3Nc3ccnc4ccccc34)cc2)CC1`, the Activity in assay [1] was determined as 27.7%; in assay [2], 26.5%. Also, in the assay on MV4-11 [5], the inhibition of growth at 1 µM amounted to 98.8%.

`O=C(Nc1ccc(CN2CCOCC2)cc1)c1n[nH]cc1Nc1ncnc2ccsc12`: the IC50 came to 11.6 nM at CDK2/Cyclin A1, 35 nM in the assay with MV4-11 [3] and 6.15 nM in assay [4].

For the compound `O=C(Nc1ccc(CN2CCOCC2)cc1)c1n[nH]cc1Nc1cc(C(F)(F)F)nc2ccccc12`, the Activity in assay [1] amounted to 83.2%; in assay [2], 99.7%. The inhibition of growth at 1 µM with MV4-11 [5] stood at 4.7%.

For the compound `CCc1cc2c(Nc3c[nH]nc3C(=O)Nc3ccc(CN4CCOCC4)cc3)ncnc2s1`, the concentration for half-maximal inhibition (IC50) at CDK2/Cyclin A1 was determined as 3.3 nM; in the assay on MV4-11 [3], 34 nM; in assay [4] it was 1.56 nM.

With `Cc1sc2ncnc(Nc3c[nH]nc3C(=O)Nc3ccc(CN4CCN(C)CC4)cc3)c2c1C`, the half-maximal inhibitory concentration (IC50) on CDK2/Cyclin A1 was found to be 1.9 nM; in assay [4], 0.576 nM.

In the case of `CC(C)c1cc2c(Nc3c[nH]nc3C(=O)Nc3ccc(CN4CCOCC4)cc3)ncnc2s1`, the results for the IC50 (at CDK2/Cyclin A1; with MV4-11 [3]; in assay [4]) were 9.85 nM, 15 nM and 7.63 nM, respectively.

As for `O=C(Nc1ccc(CN2CCOCC2)cc1)c1n[nH]cc1Nc1ccnc2ccccc12`, the Activity in assay [1] was determined as 40.8%; in assay [2] it was 57.7%. Also, the inhibition of growth at 1 µM in the assay on MV4-11 [5] stood at 42%.

Consider `CC(C)c1cc2c(Nc3c[nH]nc3C(=O)Nc3ccc(CN4CCN(C)CC4)cc3)ncnc2s1`, for which the IC50 is 3.89 nM on CDK2/Cyclin A1 and 2.31 nM in assay [4].

With `COc1ccc2c(Nc3c[nH]nc3C(=O)Nc3ccc(CN4CCOCC4)cc3)ccnc2c1`, the Activity in assay [2] came out at 75%. The IC50 in assay [4] was 97.4 nM. Also, the inhibition of growth at 1 µM with MV4-11 [5] stood at 22.2%.

Take `Cc1csc2ncnc(Nc3c[nH]nc3C(=O)Nc3ccc(CN4CCN(C)CC4)cc3)c12`: the concentration for half-maximal inhibition (IC50) at CDK2/Cyclin A1 amounted to 4.49 nM; in assay [4], 0.167 nM.

Regarding `CCN(CC)Cc1ccc(NC(=O)c2n[nH]cc2Nc2ncnc3[nH]ccc23)cc1`, the results for the IC50 (at CDK2/Cyclin A1; in assay [4]) were 13.6 nM and 0.13 nM, respectively.

In the case of `O=C(Nc1ccc(CN2CCOCC2)cc1)c1n[nH]cc1Nc1nc(Cl)nc2ccccc12`, the half-maximal inhibitory concentration (IC50) at CDK2/Cyclin A1 stood at 58.6 nM; in assay [4], 0.958 nM. The inhibition of growth at 1 µM in the assay with MV4-11 [5] was found to be 91.1%.

As for `COc1ccc2c(Nc3c[nH]nc3C(=O)Nc3ccc(CN4CCN(C)CC4)cc3)ccnc2c1`, the results for the concentration for half-maximal inhibition (IC50) (on CDK2/Cyclin A1; in assay [4]) were 697 nM and 197 nM, respectively. Besides, the inhibition of growth at 1 µM with MV4-11 [5] was found to be 22.6%.

In the case of `CN1CCN(Cc2ccc(NC(=O)c3n[nH]cc3Nc3ccnc4ccc(Br)cc34)cc2)CC1`, the results for the IC50 (on CDK2/Cyclin A1; in assay [4]) were 5.74 nM and 4.84 nM, respectively. The inhibition of growth at 1 µM in the assay on MV4-11 [5] is 97.2%.

In the case of `O=C(Nc1ccc(CN2CCOCC2)cc1)c1n[nH]cc1Nc1ccnc2ccc(Br)cc12`, the IC50 at CDK2/Cyclin A1 was determined as 24.1 nM; in assay [4], 16.9 nM. Moreover, in the assay with MV4-11 [5], the inhibition of growth at 1 µM is 93.7%.

For `COc1ccc2ncnc(Nc3c[nH]nc3C(=O)Nc3ccc(CN4CCOCC4)cc3)c2c1`, the IC50 at CDK2/Cyclin A1 is 29.8 nM; in assay [4], 3.78 nM. Also, the inhibition of growth at 1 µM in the assay on MV4-11 [5] is 53.1%.

Take `O=C(Nc1ccc(CN2CCOCC2)cc1)c1n[nH]cc1Nc1ncnc2ccccc12`: the IC50 at CDK2/Cyclin A1 is 5.3 nM; in the assay with MV4-11 [3], 23 nM; in assay [4], 0.588 nM.

In the case of `COc1ccc2nccc(Nc3c[nH]nc3C(=O)Nc3ccc(CN4CCN(C)CC4)cc3)c2c1`, the Activity in assay [1] was 10.4%; in assay [2] it was 32.5%. The inhibition of growth at 1 µM in the assay with MV4-11 [5] came to 64.4%.

With `CN1CCN(Cc2ccc(NC(=O)c3n[nH]cc3Nc3ncnc4ccccc34)cc2)CC1`, the figures for the IC50 (on CDK2/Cyclin A1; in assay [4]) were 8.27 nM and 3.17 nM, respectively.

Take `Cc1cc2c(Nc3c[nH]nc3C(=O)Nc3ccc(CN4CCN(C)CC4)cc3)ncnc2s1`: the IC50 in assay [4] was 0.384 nM.

In the case of `Cc1csc2ncnc(Nc3c[nH]nc3C(=O)Nc3ccc(CN4CCOCC4)cc3)c12`, the half-maximal inhibitory concentration (IC50) came to 1.08 nM on CDK2/Cyclin A1, 11 nM in the assay on MV4-11 [3] and 1.37 nM in assay [4].
